Laboratory results reported in ChEMBL document CHEMBL3734720, “Synthesis of thiophene-thiosemicarbazone derivatives and evaluation of their in vitro and in vivo antitumor activities” (Eur J Med Chem, 2015).

Assays:
[1] = tested on: U-251; assay: Antiproliferative activity against human U251 cells assessed as growth inhibition after 48 hrs by SRB assay; type: functional; conditions: U-251, 48 h
Method in brief: (§1)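 Cells exposed 48 h at 37 °C, 5% CO2 to 0.25, 2.5, 25 and 250 µg/mL in DMSO/RPMI (final DMSO 0.1%); doxorubicin standard at 0.025–25 µg/mL. Plates fixed with 50% TCA before (T0) and after treatment; protein content read by sulforhodamine B at 540 nm. GI50 (µM) from nonlinear regression of concentration–response curves; triplicate.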

[2] = Antitumor activity against mouse EAT implanted in Balb/C mouse assessed as change in paw volume at 100 mg/kg, po administered on day 3 post tumor inoculation measured on day 3 by plethysmometer analysis (reference value: 40.2 +/- 7.0%); type: functional
[3] = Antitumor activity against mouse EAT implanted in Balb/C mouse assessed as change in paw volume at 100 mg/kg, po administered on day 3 post tumor inoculation measured on day 6 by plethysmometer analysis (reference value: 86.1 +/- 5.7%); type: functional
[4] = tested on: 786-0; assay: Cell cycle arrest in human 786-0 cells assessed as accumulation at G2/M phase at 25 uM after 24 hrs by propidium iodide based flow cytometric analysis (reference value: 35.7 +/- 0.9%); type: functional
[5] = tested on: 786-0; assay: Induction of cell death in human 786-0 cells assessed as phosphatidylserine externalization at 50 uM after 24 hrs by annexin V/7-amino-actinomycin D double staining based flow cytometric analysis (reference value: 3.8 +/- 0.5%); type: functional
[6] = tested on: 786-0; assay: Cytotoxicity against human 786-0 cells assessed as compound concentration required to inhibit total growth after 24 hrs by SRB assay; type: functional; conditions: 786-0, 24 h
Method in brief: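 786-0 cells treated 24 h with 25, 50, 100 and 200 µM; growth measured by sulforhodamine B staining. Concentration giving total growth inhibition (TGI) calculated from the concentration–response data.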

[7] = tested on: 786-0; assay: Cytotoxicity against human 786-0 cells assessed as compound concentration required to cause 50% cell death after 24 hrs by SRB assay; type: functional; conditions: 786-0, 24 h, read-out: LC50 (the source's name)
Method in brief: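 786-0 cells exposed 24 h to 25, 50, 100 and 200 µM; growth measured by sulforhodamine B staining of TCA-fixed cells (540 nm) with time-zero plate; LC50 (50% cell death) and TGI derived by non-linear regression.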

[8] = Antiproliferative activity against human HaCaT cells assessed as growth inhibition after 48 hrs by SRB assay; type: cell-based; method in brief: as §1
[9] = Antitumor activity against mouse EAT implanted in Balb/C mouse assessed as change in paw volume at 300 mg/kg, po administered on day 3 post tumor inoculation measured on day 15 by plethysmometer analysis (reference value: 166.5 +/- 6.0%); type: functional
[10] = tested on: NCI-H460; assay: Antiproliferative activity against human NCI-H460 cells assessed as growth inhibition after 48 hrs by SRB assay; type: functional; conditions: NCI-H460, 48 h; method in brief: as §1
[11] = Antitumor activity against mouse EAT implanted in Balb/C mouse assessed as change in paw volume at 300 mg/kg, po administered on day 3 post tumor inoculation measured on day 6 by plethysmometer analysis (reference value: 86.1 +/- 5.7%); type: functional
[12] = Acute toxicity in Balb/C mouse assessed as survival rate at 200 mg/kg, po; type: organism-based; conditions: in vivo
Method in brief: (§2)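 Fixed dose procedure following OECD guideline; Balb/C mice (20-35 g) fasted 16 h, groups of 5 given single oral doses stepwise at 600, 400 and 200 mgKg-1; survival and clinical signs of pain, suffering and impending death recorded per OECD guidance.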

[13] = tested on: 786-0; assay: Induction of cell death in human 786-0 cells assessed as phosphatidylserine externalization at 50 uM after 18 hrs by annexin V/7-amino-actinomycin D double staining based flow cytometric analysis (reference value: 7.2 +/- 1.4%); type: functional
[14] = tested on: HT-29; assay: Antiproliferative activity against human HT-29 cells assessed as growth inhibition after 48 hrs by SRB assay; type: functional; conditions: HT-29, 48 h; method in brief: as §1
[15] = Antitumor activity against mouse EAT implanted in Balb/C mouse assessed as change in paw volume at 30 mg/kg, po administered on day 3 post tumor inoculation measured on day 3 by plethysmometer analysis (reference value: 40.2 +/- 7.0%); type: functional
[16] = tested on: 786-0; assay: Induction of cell death in human 786-0 cells assessed as loss of cell membrane integrity at 50 uM after 24 hrs by annexin V/7-amino-actinomycin D double staining based flow cytometric analysis (reference value: 3.6+/- 0.8%); type: functional
[17] = Antitumor activity against mouse EAT implanted in Balb/C mouse assessed as change in paw volume at 300 mg/kg, po administered on day 3 post tumor inoculation measured on day 9 by plethysmometer analysis (reference value: 95.5 +/- 5.2%); type: functional
[18] = Antitumor activity against mouse EAT implanted in Balb/C mouse assessed as change in paw volume at 30 mg/kg, po administered on day 3 post tumor inoculation measured on day 9 by plethysmometer analysis (reference value: 95.5 +/- 5.2%); type: functional
[19] = tested on: Mus musculus; assay: Acute toxicity in Balb/C mouse assessed as pain, suffering and impending death at 200 to 400 mg/kg, po; type: organism-based; conditions: in vivo; method in brief: as §2
[20] = Antitumor activity against mouse EAT implanted in Balb/C mouse assessed as change in paw volume at 30 mg/kg, po administered on day 3 post tumor inoculation measured on day 12 by plethysmometer analysis (reference value: 125.5 +/- 7.5%); type: functional
[21] = Antitumor activity against mouse EAT implanted in Balb/C mouse assessed as change in paw volume at 30 mg/kg, po administered on day 3 post tumor inoculation measured on day 15 by plethysmometer analysis (reference value: 166.5 +/- 6.0%); type: functional
[22] = Antiproliferative activity against human PC3 cells assessed as growth inhibition after 48 hrs by SRB assay; type: functional; conditions: PC-3, 48 h; method in brief: as §1
[23] = Antiproliferative activity against human NCI-ADR-RES cells assessed as growth inhibition after 48 hrs by SRB assay; type: functional; method in brief: as §1
[24] = Antitumor activity against mouse EAT implanted in Balb/C mouse assessed as change in paw volume at 100 mg/kg, po administered on day 3 post tumor inoculation measured on day 15 by plethysmometer analysis (reference value: 166.5 +/- 6.0%); type: functional
[25] = tested on: 786-0; assay: Antiproliferative activity against human 786-0 cells assessed as growth inhibition after 48 hrs by SRB assay; type: functional; conditions: 786-0, 48 h; method in brief: as §1
[26] = Acute toxicity in Balb/C mouse assessed as survival rate at 600 mg/kg, po; type: organism-based; conditions: in vivo; method in brief: as §2
[27] = Antitumor activity against mouse EAT implanted in Balb/C mouse assessed as change in paw volume at 300 mg/kg, po administered on day 3 post tumor inoculation measured on day 3 by plethysmometer analysis (reference value: 40.2 +/- 7.0%); type: functional
[28] = tested on: 786-0; assay: Cell cycle arrest in human 786-0 cells assessed as reduction in G1 phase at 25 uM after 24 hrs by propidium iodide based flow cytometric analysis (reference value: 46.7 +/- 0.8%); type: functional; set-up: scale not given: the % may be the effect or the level left
[29] = tested on: K562; assay: Antiproliferative activity against human K562 cells assessed as growth inhibition after 48 hrs by SRB assay; type: functional; conditions: K562, 48 h; method in brief: as §1

## S=C(N/N=C/c1cccs1)Nc1ccc(Br)cc1
[1]
  GI50: 4.2 µM
[2]
  Activity: 33.4%
[3]
  Activity: 78.1%
[4]
  Activity: 35.9%
[5]
  Activity: 21.9%
[6]
  TGI: 28 µM
[7]
  CC50: 91.8 µM
[8]
  GI50 at 48 h: 0.8 µM
[9]
  Activity: 106%
[10]
  GI50: 4.7 µM
[11]
  Activity: 75.1%
[12]
  survival: 100%
[13]
  Activity: 15.5%
[14]
  GI50: 17.7 µM
[15]
  Activity: 26.8%
[16]
  Activity: 35.7%
[17]
  Activity: 72.8%
[18]
  Activity: 57.1%
[19]
  Activity: Non-toxic
[20]
  Activity: 36.3%
[21]
  Activity: 82%
[22]
  GI50: 79.4 µM
[23]
  GI50: 1.7 µM
[24]
  Activity: 118.6%
[25]
  GI50: 4.5 µM
[26]
  survival: 100%
[27]
  Activity: 39.4%
[28]
  Activity: 44.9%
[29]
  GI50: > 100 µM
